# The RNAGym collection of RNA variant scans (doi:10.1126/science.aae0568)
# Variants at the floor of the assay were thinned out.
# B1: tRNA (parent)
# chain: GUUCCGUUGGCGUAAUGGUAACGCGUCUCCCUCCUAAGGAGAAGACUGCGGGUUCGAGUCCCGUACGGAACG
# Variants of: B1
# Assay: yeast fitness relative to wild type (ratio to wild type); higher = fitter; tRNA-Arg(CCU), competitive growth, 37 C, YPD
# How it was run: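 Start and end populations of a pooled competition were compared by 100-nucleotide paired-end sequencing of gene amplicons. The Saccharomyces cerevisiae strains carried tRNA-Arg(CCU) gene variants at the native genomic locus, synthesised with a 3% per-site mutation rate at 69 sites, and competed in YPD at 37°C for 24 hours in six parallel replicates. Darwinian fitness relative to wild type was based on the change in genotype frequencies. Genotypes required ≥ 100 starting reads, and estimates < 0.5 were set to 0.5.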
row,Variant,yeast fitness
1,GUUCCGUUGGCGUGAUGGUAACGCGCCUCCCUCCUAGGGAGAAGACUGCGGGUUCGAGUCCCGUACAGAACG [A14G U26C A37G G67A],0.539
2,GUUCCGUUGGCGUUAUGGUCACGCGUCUCCUUCCUAGGGAGAAGACUGCGGGUUCGAGUCCCGUACGGAACG [A14U A20C C31U A37G],≤ 0.5
3,GUUCCGUUGGCGUUAUGGUCACGCGUCUCCGUCCUAAGGAGAAGACUGCGGGUUCGAGUCCCGUAAGGAACG [A14U A20C C31G C66A],≤ 0.5
4,GUUCCGUUGGCGUUCUGGUAACGCGUCUCCAUCCUAAGGAGAAGACUGCGGGUUCGAGUCCCGUACGGAACG [A14U A15C C31A],≤ 0.5
5,GUUCCGUUGGCGUGAGGGUAACGCGUCUCCCUCCUUAGGAGAAGACUGCGGGUUCGAGUCCCGUACGCAACG [A14G U16G A36U G68C],≤ 0.5
6,GUUCCGUUGGCGUUGUGGUAACGCGUCUCCCUCGUAAGGAGAAGACUGCGGGUUCGAGUCUCGUACGGAACG [A14U A15G C34G C61U],≤ 0.5
7,GUUCCGUUGGCGUGAUGGUAACGCGCCUCCCUCCUAGGGAGAAGACUGCGGGUUCGAGUCCCGUACGGAACG [A14G U26C A37G],≤ 0.5
8,GUUCCGUUGGCGUGAUGGUAACGCGCCUCCCUCCUAAGGAGAAGACUGCGGGUUCGAGUCCCGUACGAAACG [A14G U26C G68A],0.557
9,GUUCCGUUGGCGUGAUGGCAACGCGUCUCCCUCCUAAGGAGAAGACUGCGGGUUCGAGACCCGUACGGAACG [A14G U19C U59A],≤ 0.5
10,GUUCCGUUGGCGUUGUGGUACCGCGUCUCCCUCCUAAGGAGAAGACUGCGGGUUCGAGUCCCGUACGGAACG [A14U A15G A21C],0.536
11,GUUCCGUUGGCGUGAUGGUAACGCGGCUCCCUCCUAAGGAGAAGACUGCGGCUUCGAGUACCGUACGGAACG [A14G U26G G52C C60A],0.616
12,GUUCCGUUGGCGUGAUGGUAACGCGUCUCCCCCCUAAGGAGCAGACUGCGGGUUCGUGUCGCGUACGGAACG [A14G U32C A42C A57U C61G],≤ 0.5
13,GUUCCGUUGGCGUGAGGGUAACGCGUCUCCCUCCUAAGGAGAAGACUGCGGGUUCGAGUCCCGUACGGAACG [A14G U16G],0.742
14,GUUCCGUUGGCGUUAUGGUGACGCGUCUCGCUCCUAAGGAGCAGACUGCGGGUUCGAGUCCCGUACGGAGCG [A14U A20G C30G A42C A70G],≤ 0.5
15,GUUCCGUUGGCGUGAUGGCAACGCGUCUCCGUCCUAUGGAGAAGACUGCGGGUUCGAGUCCCGUUCGGAACG [A14G U19C C31G A37U A65U],≤ 0.5
16,GUUCCGUUGGCGUUGUGGUAACGCGUCUCCCUCCUAAGGAGAAGCCUGCAGGUUCGAGUCCUGUACGGAACG [A14U A15G A45C G50A C62U],0.526
17,GUUCCGUUGGCGUGAUGGUAACGCGUCUCCCUCCUAAGGAGAAGACUGCGGGCUCGAGUCCCGUACGGAACG [A14G U53C],0.775
18,GUUCCGUUGGCGUGAUGGUAACGCGUCUCCCUCCUAAGGAGAAGACUGCGGGAUCGAGUCCCGUACGGAACG [A14G U53A],0.63
19,GUUCCGUUGGCGUGAUGGUAACGCGUCGUCCUCCUAAGGAGAAGACUGUGGGUAUGAGUCCCGUACGGACCG [A14G U28G C29U C49U U54A C55U A70C],0.603

row,Variant,yeast fitness
1,GUUCCGUUGGCGUUGUGGUAACGCGUCUCCCUCCUAAGGAGAAGACUGCGGGGUCGAGUCCCGUACGGAACG [A14U A15G U53G],≤ 0.5
2,GUUCCGUUGGCGUGAUGGGAACGCGUCUCCCUCCUAAGGAGAAGACUCCGGGUGCGAGUCCCGUCCGGAACG [A14G U19G G48C U54G A65C],≤ 0.5
3,GUUCCGUUGGCGUGAUGGAAACGCGUCUCCCUCUUAAGGAGAAGACUGCGGGUUCGAGUCCCGUACGGAACG [A14G U19A C34U],≤ 0.5
4,GUUCCGUUGGCGUGAUGGUAACGCGGCUCCCUCCUAAGGAGAAGACUGCGGGUGCGAGUCCCGUACGGUACG [A14G U26G U54G A69U],≤ 0.5
5,GUUCCGUUGGCGUGAUGGUAACGCGUCUCCCUCCCAAGGAGAAGACUGCGGGUUCGAGUCCGGUGCGGAACG [A14G U35C C62G A65G],0.635
6,GUUCCGUUGGCGUGAUGGUAACGCGUCUCCCUCCUAAGGAGAAGACAGCGGGUUCGAGUCCCGUACGGCACG [A14G U47A A69C],≤ 0.5
7,GUUCCGUUGGCGUUCUGGUAACGCGUCUCCCUCCUAAGCAGAAGACUGCGGGUUCGAGUCCCGUACGGAACG [A14U A15C G39C],0.546
8,GUUCCGUUGGCGUGAUGGUAACGCGUCUCCCCCCUAAGGAGAAGACUGCGGGUUCGAGUCCCGUACGGAACG [A14G U32C],0.931
9,GUUCCGUUGGCGUGAUGGUAACGCGUCCCCCUCCUAAGGAGAAGACUGCGGGUUCGAGUCCCGUACGAAACG [A14G U28C G68A],≤ 0.5
10,GUUCCGUUGGCGUGAUGGUAACGCGUCUCCCUCCUAAGGAGAAGACGGCGGGUUCGAGUCCUGUACGGAACG [A14G U47G C62U],≤ 0.5
11,GUUCCGUUGGCGUGAUGGUAACGCGUCCCCCUCCUAAGGAGAAGACUGCGGGUUCGAGUCUCGUACGGAACG [A14G U28C C61U],0.577
12,GUUCCGUUGGCGUGAUGGUAACGCGUCUCCCUCCUAAGGAGAAGACCGCGGGUUCGAGUCCCGUACGAAACG [A14G U47C G68A],≤ 0.5
13,GUUCCGUUGGCGUUGUGGUAACGCGUCUCCCUCCUAAGGAGACGACUGCGGAUUCAAGUCCGGUGCGGAACG [A14U A15G A43C G52A G56A C62G A65G],0.607
14,GUUCCGUUGGCGUGAUGGUAACGCGCCUCCCUCCUAAGGAGAAGACUGCGGGUUCGAGUCCCGUACGGAACG [A14G U26C],0.879
15,GUUCCGUUGGCGUUCUGGUAACGCCUCUCCCUCCUAAGGAGAAGACUGCGGGUUCGAGUCCCGUACGGAACG [A14U A15C G25C],≤ 0.5
16,GUUCCGUUGGCGUGAUGGUAACGCGUCCCCCUCCUAAGGAGAAGACUGCGGGUUCGAGUCCCGUACGGAACG [A14G U28C],0.692
17,GUUCCGUUGGCGUGAUGGUAACGCGUCUCCCUCCUAAGGAGAAGACUGCGGGUGCGAGUCCCGUACGGACCG [A14G U54G A70C],≤ 0.5
18,GUUCCGUUGGCGUUAUGGUCAUGUGUCUCCCUCCUAAGGAGAAGACUGGGGGAUCCAGUCCCGUACGGAACG [A14U A20C C22U C24U C49G U53A G56C],0.547
